High-throughput results: PubChem BioAssay, The Scripps Research Institute Molecular Screening Center
The list is not random: actives were taken first. Their share in the collection is about 1.3%.
Fam108B counter: Fam108B inhibition, counter-screen for RBBP9 inhibitors. recombinant Fam108B, FP-Rh probe fluorescence polarization. inhibition, % at 9.51 µM. 300,000 compounds, 0.33% hits. AID 1947;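 active = inhibition above the screen mean inhibition plus 3 SD, computed separately per campaign, cut at about 18% in these data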;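 also: inhibitors lower polarization as less probe binds the enzyme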
LYPLA1 inh: LYPLA1 (human) inhibition in PME1 counter-screen. O75608. recombinant LYPLA1, FP-Rh probe fluorescence polarization. inhibition, % at 5.9 µM. 320,000 compounds, 0.16% hits. AID 2174;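 active = inhibition above the mean of all tested compounds plus 3 SD, set per campaign, cut at about 14% in these data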;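 also: inhibitors block serine hydrolase probe labeling of LYPLA1 so polarization falls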
Target sequence (O75608 whole entry, looked up): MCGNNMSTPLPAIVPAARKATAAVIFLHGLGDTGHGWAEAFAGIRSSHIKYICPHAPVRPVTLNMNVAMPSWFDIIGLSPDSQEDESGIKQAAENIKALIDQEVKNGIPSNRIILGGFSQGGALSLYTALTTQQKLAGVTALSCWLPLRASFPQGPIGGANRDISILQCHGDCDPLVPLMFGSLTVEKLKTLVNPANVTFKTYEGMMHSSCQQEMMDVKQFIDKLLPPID
PME-1 primary: PME-1 (human) inhibition. recombinant PME-1, FP-Rh probe fluorescence polarization. inhibition, % at 5.9 µM. 320,000 compounds, 0.53% hits;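 active = inhibition above the campaign mean of all compounds plus 3 SD, cut at about 26% in these data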;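 also: competitive labeling of PME-1 active site by serine hydrolase directed probe; inhibitors block probe labeling so polarization falls and inhibition rises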
PAD4 inh: PAD4 (human) enzyme inhibition. recombinant PAD4, RCA probe fluorescence polarization. 330,000 compounds, 0.41% hits. Q9UM07. AID 485272. inhibition, % at 6.36 µM;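 active = percent inhibition above a cutoff equal to the mean of all tested compounds plus 3 SD, cut at about 15% in these data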
LYPLA2 inh: counter-screen for PME1 inhibitors: inhibitors of human LYPLA2; recombinant LYPLA2, FP-Rh probe fluorescence polarization; O95372; AID 2177; inhibition, % at 5.9 µM; 320,000 compounds, 0.38% hits;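 active = inhibition above the screen-wide mean plus 3 SD, limit set per campaign, cut at about 26% in these data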
Target sequence (O95372 whole entry, looked up): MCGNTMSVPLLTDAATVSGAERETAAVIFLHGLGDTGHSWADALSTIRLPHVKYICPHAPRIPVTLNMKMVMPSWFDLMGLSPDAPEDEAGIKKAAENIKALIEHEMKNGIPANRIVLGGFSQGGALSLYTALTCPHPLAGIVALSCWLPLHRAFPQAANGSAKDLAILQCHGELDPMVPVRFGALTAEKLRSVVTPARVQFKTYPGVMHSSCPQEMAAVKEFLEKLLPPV
RBBP9 inh: human RBBP9 hydrolase inhibition; O75884; recombinant RBBP9, FP-Rh probe fluorescence polarization; inhibition, % at 7.94 µM; 220,000 compounds, 0.2% hits;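 active = inhibition above the campaign mean of all tested compounds plus 3 SD, cut at about 14% in these data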
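System: RBBP9 protein | Quantity: 2.5 µM RBBP9 dispensing solution, before mixing | Reagent: FP-Rh probe, 375 nM dispensing solution | Timing: Enzyme-compound preincubation 30 min, then probe labeling 45 min, 25 °C | Measured by: Fluorescence polarization | Read-out: % inhibition | Replication: One well per compound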
RBBP9 inh conf: human RBBP9 inhibition, confirmation; shares compounds with RBBP9 inh; recombinant RBBP9, FP-Rh probe fluorescence polarization; inhibition, % at 7.94 µM; 410 compounds, 36% hits;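 active = inhibition above the hit cutoff derived for the primary screen, cut at about 15% in these data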
Large screens that a line does not name were inactive (follow-up assays come after a bar, where shown).

C/C(=N\NC(=O)c1nnn(-c2nonc2N)c1CN1CCCCCC1)c1ccc(Br)cc1	none (no result: RBBP9 inh)
O=C(NCC1CCCO1)c1ccc(-c2ccccc2Cl)o1 (stereo not drawn)	none (no result: RBBP9 inh)
Oc1ccc(NC(=S)N=Nc2c(O)[nH]c3ccc(Br)cc23)cc1	RBBP9 inh 53 (no result: Fam108B counter, LYPLA1 inh, PME-1 primary, PAD4 inh, LYPLA2 inh) | RBBP9 inh conf 22
O=Nc1c(-c2cccc([N+](=O)[O-])c2)nc2ncccn12	RBBP9 inh 21 | RBBP9 inh conf 24
Oc1ccc(NC(=S)N=Nc2c(O)[nH]c3ccccc23)cc1	RBBP9 inh 16 | RBBP9 inh conf 19
COCCOC(=O)C1=C(C)NC(=O)N(C(C)=O)C1c1ccc(Cl)cc1 (stereo not drawn)	RBBP9 inh 15 | RBBP9 inh conf inactive
COc1ccccc1CN(C(=O)c1cnccn1)C(C(=O)NC1CCCCC1)c1cc(OC)c(OC)c(OC)c1 (stereo not drawn)	none (no result: RBBP9 inh)
COC(=O)c1ccc(-c2ccc(C(c3c(C)[nH][nH]c3=O)c3c(C)[nH][nH]c3=O)o2)cc1	none
COc1ccc(C2Nc3cccc4cccc(c34)N2)cc1	RBBP9 inh 25 | RBBP9 inh conf 21
CC(C)C(=O)N(c1cc2sc(=O)oc2c2ccccc12)S(=O)(=O)c1cccs1	RBBP9 inh 32 | RBBP9 inh conf inactive
O=C1c2cc([N+](=O)[O-])cc3cc([N+](=O)[O-])cc(c23)C(=O)N1c1ccccn1	RBBP9 inh 15 | RBBP9 inh conf inactive
C=CCN(CC=C)Cc1c(O)ccc2c1oc(=O)c1ccccc12	RBBP9 inh 25 | RBBP9 inh conf inactive
O=c1oc2c(-c3ccc([N+](=O)[O-])cc3)cc(O)cc2s1	RBBP9 inh 43 | RBBP9 inh conf inactive
CN(CC(=O)O/N=C(\N)c1cccc([N+](=O)[O-])c1)S(=O)(=O)c1ccccc1	none
c1csc(C2Nc3cccc4cccc(c34)N2)c1	RBBP9 inh 30 | RBBP9 inh conf 45
COC(CNC(=O)C1CCCN1C(=O)OCc1ccccc1)OC (stereo not drawn)	none
CCOC(=O)C(C(C)=O)c1c(Br)c(O)c(O)c2c(C(=O)c3ccc(C)cc3)coc12 (stereo not drawn)	RBBP9 inh 24 | RBBP9 inh conf 17
CN=c1scc(-c2cccs2)n1/N=C/c1ccc(O)c(O)c1O	PME-1 primary 31, RBBP9 inh 32 | RBBP9 inh conf 83
CC1CCN(C(=O)CCCC(=O)N2CCC(C)CC2)CC1	none (no result: RBBP9 inh)
C=CCN1C(=O)C(C)NC1=S (stereo not drawn)	RBBP9 inh 22 (no result: Fam108B counter, LYPLA1 inh, PME-1 primary, PAD4 inh, LYPLA2 inh) | RBBP9 inh conf inactive
CCOC(=O)Cn1c(C)[n+](CC(=O)c2ccccc2)c2ccccc21	none
Cc1nc(C(=O)NC2CCOCC2)sc1C1(C)CC(c2ccccc2)=NO1 (stereo not drawn)	none (no result: RBBP9 inh)
CCOc1cccc(=O)c2c(C)n(-c3ccc(C(=O)O)cc3)c(C)c12	none
Nc1nc(-c2ccccc2)nc2sc3c(c12)CCCC3	none
C=CCN=c1scc(-c2ccco2)n1/N=C/c1ccc(O)c(O)c1O	PME-1 primary 29, RBBP9 inh 48 | RBBP9 inh conf 84
O=C(c1cc2ccccc2oc1=O)N(c1ccccc1)C1C=CS(=O)(=O)C1 (stereo not drawn)	none
CS(=O)(=O)c1ccc(C(=O)Nc2ccc(-c3nc4ccccc4[nH]3)cc2)cc1	none (no result: RBBP9 inh)
COc1ccc(C(=O)NC(=S)Nc2ccc(NC(=O)c3ccco3)cc2)cc1[N+](=O)[O-]	none
Cc1nn(CC(=O)N2CCN(Cc3ccccc3)CC2)c(=O)c2ccccc12	none
COc1ccc(OC)c(CCNC(=O)Cn2cccc2C(=O)c2ccccc2C)c1	RBBP9 inh 15 | RBBP9 inh conf inactive
COc1ccc(N/C=C(\C#N)S(=O)(=O)c2ccc(OC)cc2)cc1	none (no result: RBBP9 inh)
COc1ccc(S(=O)(=O)N(C)c2ccc(C(=O)N3CCN(C)CC3)cc2)cc1	none (no result: RBBP9 inh)
Cc1cc(NN)nc(NS(=O)(=O)c2ccc(Cl)cc2)n1	none
COCCN1CN(S(=O)(=O)c2cccc(Cl)c2)c2nc3ccccc3nc21	none (no result: RBBP9 inh)
O=C(O)c1ccc(N/N=C/c2cn(Cc3ccccc3F)c3ccccc23)cc1	PME-1 primary 29, RBBP9 inh 17 | RBBP9 inh conf inactive
COc1ccc(CCNC(=O)CN2C(=O)COc3ccc(S(=O)(=O)N4CCCC4)cc32)c(OC)c1	none (no result: RBBP9 inh)
